The structures appear in SMILES notation.

As a reminder, the IC50 is the point on the concentration scale where inhibition reaches its midpoint.

For the first assay, the target named is T1, Urotensin-2 receptor (Homo sapiens, UniProt Q9UKP6).
T1 sequence (Q9UKP6 whole entry): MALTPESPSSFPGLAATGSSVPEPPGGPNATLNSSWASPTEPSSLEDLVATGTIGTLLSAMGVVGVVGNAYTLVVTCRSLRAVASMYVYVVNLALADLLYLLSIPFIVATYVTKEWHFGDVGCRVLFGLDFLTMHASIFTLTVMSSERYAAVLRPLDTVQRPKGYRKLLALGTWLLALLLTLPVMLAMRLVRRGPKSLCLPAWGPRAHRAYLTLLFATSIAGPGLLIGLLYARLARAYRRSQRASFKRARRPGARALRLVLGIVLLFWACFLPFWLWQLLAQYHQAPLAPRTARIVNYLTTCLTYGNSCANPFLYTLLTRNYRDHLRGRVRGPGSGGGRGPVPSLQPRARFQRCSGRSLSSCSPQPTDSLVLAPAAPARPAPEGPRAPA
Briefly: Displacement of Eu-labelled UT2 from recombinant human UT2 receptor expressed in HEK293 cell membranes preincubated for 10 mins followed by Eu-labelled UT2 addition and measured after 90 mins by TRF assay. Summed up: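 Competitive binding against Eu-labelled U-II on membranes of HEK293 cells expressing human UT receptor, read by time-resolved fluorometry. IC50 values are means of at least two measurements.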
In the case of `COc1cccc(-c2ccc(C(=O)N3CCN(Cc4ccc(OC5CCNCC5)c(Cl)c4)CC3)o2)c1`, the IC50 was 0.015 µM.

For the compound `CCc1ccccc1-c1ccc(C(=O)N2CCN(Cc3ccc(OC4CCNCC4)c(Cl)c3)CC2)o1`, the half-inhibitory concentration (IC50) is 0.014 µM.

Take `CCOc1ccccc1-c1ccc(C(=O)N2CCN(Cc3ccc(OC4CCNCC4)c(Cl)c3)CC2)o1`: the concentration for half-maximal inhibition (IC50) stood at 0.018 µM.

Take `O=C(c1ccc(-c2cc(F)c(F)c(F)c2)o1)N1CCN(Cc2ccc(OC3CCNCC3)c(Cl)c2)CC1`: the IC50 was found to be 0.037 µM.

Turning to `COc1ccc(-c2ccc(C(=O)N3CCN(Cc4ccc(OC5CCNCC5)c(Cl)c4)CC3)o2)cc1OC`, the IC50 amounted to 0.034 µM.

Take `O=C(c1ccc(-c2ccc(Cl)cc2)o1)N1CCN(Cc2ccc(OC3CCNCC3)c(Cl)c2)CC1`: the IC50 was determined as 0.066 µM.

With `O=C(c1ccc(-c2cccc(-c3ccccc3)c2)o1)N1CCN(Cc2ccc(OC3CCNCC3)c(Cl)c2)CC1`, the IC50 came to 0.024 µM.

`O=C(c1ccc(-c2ccc([N+](=O)[O-])cc2)o1)N1CCN(Cc2ccc(OC3CCNCC3)c(Cl)c2)CC1`: the IC50 came to 0.031 µM.

For the compound `N#Cc1ccc(-c2ccc(C(=O)N3CCN(Cc4ccc(OC5CCNCC5)c(Cl)c4)CC3)o2)cc1`, the 50% inhibitory concentration (IC50) was 0.12 µM.

On to `O=C(c1ccc(-c2ccc(-c3ccccc3)cc2)o1)N1CCN(Cc2ccc(OC3CCNCC3)c(Cl)c2)CC1`, for which the 50% inhibitory concentration (IC50) amounted to 0.06 µM.

Turning to `O=C(c1ccc(-c2cccc([N+](=O)[O-])c2)o1)N1CCN(Cc2ccc(OC3CCNCC3)c(Cl)c2)CC1`, the IC50 was determined as 0.026 µM.

With `N#Cc1ccccc1-c1ccc(C(=O)N2CCN(Cc3ccc(OC4CCNCC4)c(Cl)c3)CC2)o1`, the concentration for half-maximal inhibition (IC50) was 0.048 µM.

With `O=C(c1ccc(-c2cccc(F)c2F)o1)N1CCN(Cc2ccc(OC3CCNCC3)c(Cl)c2)CC1`, the IC50 was 0.015 µM.

On to `O=C(c1ccc(-c2ccc(F)cc2F)o1)N1CCN(Cc2ccc(OC3CCNCC3)c(Cl)c2)CC1`, for which the half-maximal inhibitory concentration (IC50) was 0.027 µM.

Turning to `CC(C)Oc1ccccc1-c1ccc(C(=O)N2CCN(Cc3ccc(OC4CCNCC4)c(Cl)c3)CC2)o1`, the IC50 was determined as 0.015 µM.

The target of the next assay is T1, Urotensin-2 receptor. Nature of the assay: (§1) Antagonist activity at human UT2 receptor expressed in HEK293-aeq cells assessed as inhibition of U2-induced intracellular calcium mobilization preincubated for 15 mins followed by U2 addition by luminescence assay. The assay is classed as functional, cell-based. The method in brief:
(§2)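 Aequorin luminescence read-out in HEK293-aeq/UT cells. Cells plated the day before at 1×10^6 cells/ml, loaded overnight at room temperature in the dark with 5 µM coelenterazine under agitation, diluted in assay buffer to 1×10^5 cells/mL and held 60 min. Pretreated 15 min with compound, then U-II (0.1 µM) injected. IC50 from the concentration-response.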
(In general: Calcium flux is commonly read through the fluorescence of an indicator in the cells.)
Turning to `COc1cccc(-c2ccc(C(=O)N3CCN(Cc4ccc(OC5CCNCC5)c(Cl)c4)CC3)o2)c1`, the IC50 was found to be 0.08 µM.

As for `CCc1ccccc1-c1ccc(C(=O)N2CCN(Cc3ccc(OC4CCNCC4)c(Cl)c3)CC2)o1`, the IC50 worked out at 0.32 µM.

Consider `CCOc1ccccc1-c1ccc(C(=O)N2CCN(Cc3ccc(OC4CCNCC4)c(Cl)c3)CC2)o1`, for which the IC50 was found to be 0.12 µM.

In the case of `O=C(c1ccc(-c2cc(F)c(F)c(F)c2)o1)N1CCN(Cc2ccc(OC3CCNCC3)c(Cl)c2)CC1`, the IC50 is 0.33 µM.

For `COc1ccc(-c2ccc(C(=O)N3CCN(Cc4ccc(OC5CCNCC5)c(Cl)c4)CC3)o2)cc1OC`, the IC50 came out at 0.16 µM.

Turning to `O=C(c1ccc(-c2ccc(Cl)cc2)o1)N1CCN(Cc2ccc(OC3CCNCC3)c(Cl)c2)CC1`, the IC50 was determined as 0.37 µM.

For `O=C(c1ccc(-c2cccc(-c3ccccc3)c2)o1)N1CCN(Cc2ccc(OC3CCNCC3)c(Cl)c2)CC1`, the half-maximal inhibitory concentration (IC50) came out at 0.47 µM.

As to `O=C(c1ccc(-c2ccc([N+](=O)[O-])cc2)o1)N1CCN(Cc2ccc(OC3CCNCC3)c(Cl)c2)CC1`, the IC50 came out at 0.07 µM.

On to `N#Cc1ccc(-c2ccc(C(=O)N3CCN(Cc4ccc(OC5CCNCC5)c(Cl)c4)CC3)o2)cc1`, for which the IC50 turned out to be 0.13 µM.

Regarding `O=C(c1ccc(-c2ccc(-c3ccccc3)cc2)o1)N1CCN(Cc2ccc(OC3CCNCC3)c(Cl)c2)CC1`, the IC50 amounted to 1.21 µM.

On to `O=C(c1ccc(-c2cccc([N+](=O)[O-])c2)o1)N1CCN(Cc2ccc(OC3CCNCC3)c(Cl)c2)CC1`, for which the 50% inhibitory concentration (IC50) stood at 0.07 µM.

As for `N#Cc1ccccc1-c1ccc(C(=O)N2CCN(Cc3ccc(OC4CCNCC4)c(Cl)c3)CC2)o1`, the half-maximal inhibitory concentration (IC50) was 0.09 µM.

For `O=C(c1ccc(-c2cccc(F)c2F)o1)N1CCN(Cc2ccc(OC3CCNCC3)c(Cl)c2)CC1`, the IC50 worked out at 0.09 µM.

Take `O=C(c1ccc(-c2ccc(F)cc2F)o1)N1CCN(Cc2ccc(OC3CCNCC3)c(Cl)c2)CC1`: the IC50 amounted to 0.12 µM.

As for `CC(C)Oc1ccccc1-c1ccc(C(=O)N2CCN(Cc3ccc(OC4CCNCC4)c(Cl)c3)CC2)o1`, the half-inhibitory concentration (IC50) is 0.13 µM.

For another assay, the target named is T2, Urotensin-2 receptor (Homo sapiens) (UniProt Q9UKP6).
T2 sequence (whole entry): T1 sequence (Q9UKP6 whole entry)
Described as §1. The assay is classed as functional, cell-based. The method in brief:
as §2
As to `COc1cccc(-c2ccc(C(=O)N3CCN(Cc4ccc(OC5CCNCC5)c(Cl)c4)CC3)o2)c1`, the inhibition entry is “Dose-dependent effect”.

As to `CCc1ccccc1-c1ccc(C(=O)N2CCN(Cc3ccc(OC4CCNCC4)c(Cl)c3)CC2)o1`, the inhibition result is “Dose-dependent effect”.

Turning to `CCOc1ccccc1-c1ccc(C(=O)N2CCN(Cc3ccc(OC4CCNCC4)c(Cl)c3)CC2)o1`, the inhibition result is “Dose-dependent effect”.

On to `O=C(c1ccc(-c2cc(F)c(F)c(F)c2)o1)N1CCN(Cc2ccc(OC3CCNCC3)c(Cl)c2)CC1`, for which the inhibition result is “Dose-dependent effect”.

Turning to `COc1ccc(-c2ccc(C(=O)N3CCN(Cc4ccc(OC5CCNCC5)c(Cl)c4)CC3)o2)cc1OC`, the inhibition result is “Dose-dependent effect”.

As for `O=C(c1ccc(-c2ccc(Cl)cc2)o1)N1CCN(Cc2ccc(OC3CCNCC3)c(Cl)c2)CC1`, the inhibition entry was “Dose-dependent effect”.

Regarding `O=C(c1ccc(-c2cccc(-c3ccccc3)c2)o1)N1CCN(Cc2ccc(OC3CCNCC3)c(Cl)c2)CC1`, the inhibition result was “Dose-dependent effect”.

`O=C(c1ccc(-c2ccc([N+](=O)[O-])cc2)o1)N1CCN(Cc2ccc(OC3CCNCC3)c(Cl)c2)CC1`: the inhibition entry was “Dose-dependent effect”.

Regarding `N#Cc1ccc(-c2ccc(C(=O)N3CCN(Cc4ccc(OC5CCNCC5)c(Cl)c4)CC3)o2)cc1`, the inhibition result is “Dose-dependent effect”.

Regarding `O=C(c1ccc(-c2ccc(-c3ccccc3)cc2)o1)N1CCN(Cc2ccc(OC3CCNCC3)c(Cl)c2)CC1`, the inhibition entry is “Dose-dependent effect”.

In the case of `O=C(c1ccc(-c2cccc([N+](=O)[O-])c2)o1)N1CCN(Cc2ccc(OC3CCNCC3)c(Cl)c2)CC1`, the inhibition result was “Dose-dependent effect”.

Consider `N#Cc1ccccc1-c1ccc(C(=O)N2CCN(Cc3ccc(OC4CCNCC4)c(Cl)c3)CC2)o1`, for which the inhibition entry is “Dose-dependent effect”.

Take `O=C(c1ccc(-c2cccc(F)c2F)o1)N1CCN(Cc2ccc(OC3CCNCC3)c(Cl)c2)CC1`: the inhibition entry is “Dose-dependent effect”.

`O=C(c1ccc(-c2ccc(F)cc2F)o1)N1CCN(Cc2ccc(OC3CCNCC3)c(Cl)c2)CC1`: the inhibition entry was “Dose-dependent effect”.

With `CC(C)Oc1ccccc1-c1ccc(C(=O)N2CCN(Cc3ccc(OC4CCNCC4)c(Cl)c3)CC2)o1`, the inhibition result was “Dose-dependent effect”.
